What was measured:
[1] = molecular target: T1, ATP-citrate synthase (Mus musculus) (UniProt Q91V92); test: In Vitro evaluation for the CF1 liver enzyme activity on ATP-Citrate Lyase exchange at concentration 50 uM
T1 sequence (whole entry): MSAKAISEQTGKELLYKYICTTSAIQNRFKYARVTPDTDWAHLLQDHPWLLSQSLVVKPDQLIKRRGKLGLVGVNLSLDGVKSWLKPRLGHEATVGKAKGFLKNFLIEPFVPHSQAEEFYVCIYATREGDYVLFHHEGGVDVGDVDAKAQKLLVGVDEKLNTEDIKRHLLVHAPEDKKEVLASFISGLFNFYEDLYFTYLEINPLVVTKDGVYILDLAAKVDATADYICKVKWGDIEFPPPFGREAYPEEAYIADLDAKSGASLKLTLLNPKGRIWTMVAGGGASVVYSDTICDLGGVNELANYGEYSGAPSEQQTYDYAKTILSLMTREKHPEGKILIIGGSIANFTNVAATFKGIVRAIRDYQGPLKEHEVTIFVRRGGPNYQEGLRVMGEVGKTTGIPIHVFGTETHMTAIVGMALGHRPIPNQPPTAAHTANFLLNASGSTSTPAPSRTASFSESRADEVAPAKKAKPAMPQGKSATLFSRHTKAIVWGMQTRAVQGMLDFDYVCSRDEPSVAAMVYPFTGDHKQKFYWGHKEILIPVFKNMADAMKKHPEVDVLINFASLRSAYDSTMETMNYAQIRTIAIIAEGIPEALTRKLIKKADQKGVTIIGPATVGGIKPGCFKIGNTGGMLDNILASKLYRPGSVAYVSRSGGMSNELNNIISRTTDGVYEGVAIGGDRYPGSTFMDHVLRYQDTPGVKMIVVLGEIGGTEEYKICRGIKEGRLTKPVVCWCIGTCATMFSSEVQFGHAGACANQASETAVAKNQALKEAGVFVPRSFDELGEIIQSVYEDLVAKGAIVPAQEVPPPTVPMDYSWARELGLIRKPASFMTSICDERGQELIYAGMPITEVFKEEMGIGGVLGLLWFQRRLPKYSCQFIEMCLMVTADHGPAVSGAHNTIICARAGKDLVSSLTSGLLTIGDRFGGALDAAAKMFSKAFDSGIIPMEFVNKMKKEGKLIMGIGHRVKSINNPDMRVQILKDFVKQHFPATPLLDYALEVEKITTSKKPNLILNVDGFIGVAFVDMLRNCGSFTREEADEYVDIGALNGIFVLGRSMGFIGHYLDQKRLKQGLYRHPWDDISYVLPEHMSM
Outline: (§1)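 Liver was taken from CF1 male mice and made into 10% homogenates, which were incubated with test compound at 50, 100 or 200 µM. Each enzyme was assayed by its literature method, and protein was measured by Lowry. N = 6. Activity is expressed as % of untreated control ± SD.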

[2] = molecular target: T1, ATP-citrate synthase (Mus musculus); test: In Vitro evaluation for the CF1 liver enzyme activity on ATP-dependent citrate exchange at concentration 50 uM; outline: as §1
[3] = molecular target: T1, ATP-citrate synthase (Mus musculus); test: In Vivo effect for the hypolipidemic activity on ATP-Citrate Lyase in CF1 mice after 16 days of oral administration at a dose of 10 mg/kg; type: organism-based; parameters: dose 10 mg/kg
Outline: (§2)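 CF1 male mice are dosed orally at 10–60 mg/kg per day for 16 days, with 1% CMC as the control vehicle. Liver is homogenized at 10% in 0.25 M sucrose + 0.001 M EDTA, pH 7.2. Enzymes are assayed by literature methods, with Lowry protein. Activity is given as % of control (X ± SD, N = 6), with p from Student's t test.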

[4] = test system: Mus musculus; test: Compound was evaluated for the hypolipidemic activity in CF1 male mice at a dose of 10 mg/kg orally for Serum cholesterol at 9th day.; type: functional; conditions: route oral
Outline: (§3)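 CF1 male mice received the agent orally in 1% CMC at 10–60 mg/kg per day. Tail-vein blood was taken on days 9 and 16. Serum cholesterol was measured by modified Liebermann–Burchard on duplicate 25-µL samples, and serum triglyceride on day 16 in duplicate 50-µL samples. Values are % of vehicle control, mean ± SD, N = 6; Student's t test.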

[5] = test system: Mus musculus; test: Hypolipidemic activity in CF1 male mice at a dose of 20 mg/kg per day, serum cholesterol measured on the 16th day; type: functional
Outline: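 CF1 male mice (~30 g) were given 20 mg/kg per day ip at 11:00 a.m.; N = 6 per group. Tail-vein serum was collected in nonheparinized microcapillaries. Cholesterol was measured on days 9 and 16 by modified Liebermann–Burchard on duplicate 25 µL samples. Triglyceride was measured on day 16 in a separate group, duplicate 50 µL. Values are % control ± SD; Student's t test.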

[6] = test system: Mus musculus; test: Compound was evaluated for the hypolipidemic activity in CF1 male mice at a dose of 40 mg/kg orally for Serum cholesterol at 9th day; type: functional; conditions: route oral; outline: as §3
[7] = test system: Mus musculus; test: Compound was evaluated for the hypolipidemic activity in CF1 male mice at a dose of 60 mg/kg orally for Serum triglyceride at 16th day; type: functional; conditions: route oral
Outline: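 CF1 male mice dosed orally at 10–60 mg/kg per day, with 1% CMC as the vehicle control; N = 6 per group. Serum cholesterol was read on days 9 and 16 and serum triglyceride on day 16. Liver lipids were extracted on day 16 and assayed for cholesterol, triglyceride, neutral lipid, phospholipid and protein. Values are given as % of control ± SD.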

[8] = test system: Mus musculus; test: In Vivo effect for the hypolipidemic activity on Hepatic lipoprotein lipase in CF1 mice after 16 days administered orally at a dose of 60 mg/kg; type: functional; conditions: route oral; outline: as §2
[9] = test system: Rattus norvegicus; test: Compound was evaluated for the hypolipidemic activity at 20 mg/kg per day orally for 14 days on lipid content in rat liver; type: functional; conditions: route oral
Outline: (§4)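 Male Sprague–Dawley rats were dosed orally for 14 days. Liver, small intestine and a 24-h fecal collection were lipid-extracted. Extracts were assayed for cholesterol (modified Liebermann–Burchard), triglyceride (enzymatic kit), neutral lipids, phospholipids and protein. Values are % of 1% CMC vehicle control, mean ± SD, N = 6.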

[10] = test system: Rattus norvegicus; test: Compound was evaluated for the hypolipidemic activity at 20 mg/kg per day orally for 14 days on triglycerides content in rat HDL; type: functional; conditions: route oral
Outline: (§5)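 Male Sprague–Dawley rats (~300 g) were dosed orally each day. Blood was drawn from the abdominal vein. Lipoprotein fractions (chylomicron, VLDL, LDL, HDL) were separated by the Hatch–Lees and Havel methods. Each fraction was assayed for cholesterol, triglyceride (enzymatic kit), neutral lipids, phospholipids and Lowry protein. Values are % of 1% CMC vehicle control, N = 6.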

[11] = test system: Rattus norvegicus; test: Compound was evaluated for the hypolipidemic activity at 20 mg/kg per day orally for 14 days on triglycerides content in rat LDL; type: functional; conditions: route oral; outline: as §5
[12] = test system: Rattus norvegicus; test: Compound was evaluated for the hypolipidemic activity at 20 mg/kg per day orally for 14 days on triglycerides content in rat small intestine.; type: functional; conditions: route oral; outline: as §4
[13] = organism: Mus musculus; test: In Vitro evaluation for the CF1 liver enzyme activity on phosphatidate phosphohydrolase at concentration 100 uM
Outline: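 Mouse liver enzymes assayed in vitro on 10% homogenates of CF1 male mouse liver, with test drug added at 50–200 μM. Each enzyme follows a published procedure. Protein is measured by Lowry. Activity is given as % of untreated control (X ± SD, N = 6).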

[14] = test system: Mus musculus; test: In Vivo effect for the hypolipidemic activity on phosphatidate phosphohydrolase in CF1 mice after 16 days administered orally at a dose of 40 mg/kg; type: organism-based; parameters: dose 40 mg/kg; outline: as §2

Control [1]: 72% | Control [2]: 72% | Control [3]: 70% | Control [13]: 29%
Compound: COc1ccc(C2C(=O)c3ccccc3C2=O)cc1 [ANISINDIONE]
Control [4]: 82% | Serum cholesterol, % of control [5]: 59% | Control [6]: 79% | Control [7]: 67% | Control [8]: 89% | Control [9]: 98% | Control [10]: 59% | Control [11]: 40% | Control [12]: 89% | Control [14]: 57%
